The source of these data is ChEMBL document CHEMBL1240517, “Bisbibenzyl derivatives sensitize vincristine-resistant KB/VCR cells to chemotherapeutic agents by retarding P-gp activity” (Bioorg Med Chem, 2010).

Several values for one entry are separate records, joined by “and”; a condition that tells them apart may be missing. Equal entries are not always repeated. Activity calls are given as the source filed them. The calls are words filed in the database; no cut-off is given here.

Assay [1] concerns KB/VCR. Put plainly: Inhibition of P-gp-mediated rhodamine-123 efflux in human KB/VCR cells at 6 uM after 1 hr by flow cytometry. Type of assay: cell-based. Put shortly:
(§1)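 For efflux, cells were loaded with 5 µM Rh123 together with modulator or verapamil for 60 min at 37 °C. Cells were washed three times in Rh123-free medium and collected at 15, 30, 45, 60, 90 and 120 min after wash-out. They were resuspended in ice-cold PBS, and remaining Rh123 fluorescence was measured by flow cytometry.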

Assay [2] deals with KB/VCR. In words: Reversal of P-glycoprotein-mediated vincristine-resistance in human KB/VCR cells expressing Pgp assessed as ratio of adriamycin IC50 to adriamycin IC50 in presence of compound at 4 uM after 48 hrs by MTT assay. Type of assay: cell-based. Put shortly: (§2)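 Cells were exposed for 48 h to VCR or ADR alone, or to VCR or ADR combined with a fixed concentration of modulator. Verapamil (16 µM) served as the reference agent. […] RF = IC50 of drug alone / IC50 with modulator. Means ± SD of three experiments.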
(Tetrazolium dyes change colour on reduction, which living cells bring about.)

Assay [3] is described as follows: Cytotoxicity against human KB/VCR cells expressing Pgp after 48 hrs by MTT assay. In kind it is functional, cell-based. Put shortly:
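KB/VCR cells were kept in 200 ng/mL VCR and moved to drug-free medium for at least one week before use. Cells were exposed to graded compound concentrations for 48 h, with DMSO-treated cells as controls. Viability was read by MTT. IC50 values are means of three experiments.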

Assay [4] relates to KB/VCR. In words: Reversal of P-glycoprotein-mediated vincristine-resistance in human KB/VCR cells expressing Pgp assessed as ratio of adriamycin IC50 to adriamycin IC50 in presence of compound at 8 uM after 48 hrs by MTT assay. In kind it is cell-based. A digest of the protocol:
as §2

The test system of assay [5] is KB. In words: Cytotoxicity against human KB cells after 48 hrs by MTT assay. In kind it is functional, cell-based.
In assay [6] the test system is KB. In words: Potentiation of adriamycin-induced cytotoxicity against human KB cells at 16 uM after 48 hrs by MTT assay. In kind it is functional. A digest of the protocol: as §2
The subject of assay [7] is KB/VCR. In words: Induction of apoptosis in human KB/VCR cells expressing Pgp assessed as morphological changes using DAPI staining at 16 uM after 48 hrs by fluorescence microscopic analysis. Type of assay: functional, cell-based. Put shortly:
(§3)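 KB/VCR cells were treated for 48 h with modulator (16 µM), VCR (0.2 µM), or both. Cells were fixed in 4% paraformaldehyde for 10 min, permeabilized with 0.1% Triton X-100, and stained with DAPI (1:2000) for 10 min. Condensed or fragmented nuclei were scored by fluorescence microscopy.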

In assay [8] the test system is KB/VCR. In words: Reversal of P-glycoprotein-mediated vincristine-resistance in human KB/VCR cells expressing Pgp assessed as ratio of vincristine IC50 to vincristine IC50 in presence of compound at 8 uM after 48 hrs by MTT assay. Type of assay: cell-based. A digest of the protocol: (§4)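 Cells were exposed for 48 h to VCR or ADR alone, or to VCR or ADR combined with a fixed concentration of modulator. RF = IC50 of drug alone / IC50 with modulator. Means ± SD of three experiments.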

Assay [9] relates to KB/VCR. Put plainly: Reversal of P-glycoprotein-mediated vincristine-resistance in human KB/VCR cells expressing Pgp assessed as ratio of adriamycin IC50 to adriamycin IC50 in presence of compound at 16 uM after 48 hrs by MTT assay. In kind it is cell-based. Put shortly:
as §2

Assay [10] concerns KB. In words: Induction of rhodamine-123 accumulation in human KB cells at […] after 1 hr by flow cytometry. In kind it is functional, cell-based. A digest of the protocol:
(§5)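 Cells were pretreated with modulator at 4, 8 or 16 µM, or DMSO, for 1 h. Rh123 (5 µM) was then added for a further 1 h at 37 °C in the dark. Cells were washed and resuspended in ice-cold PBS. Rh123 fluorescence was read by flow cytometry using 488 nm excitation and a 530 nm band-pass filter. Means ± SD of three independent experiments, compared with DMSO-treated cells.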
In general terms: A flow cytometer gives signals particle by particle.

The test system of assay [11] is KB. Put plainly: Potentiation of vincristine-induced cytotoxicity against human KB cells at 8 uM after 48 hrs by MTT assay. In kind it is functional. A digest of the protocol: as §2
Assay [12] deals with KB. In words: Potentiation of adriamycin-induced cytotoxicity against human KB cells at 4 uM after 48 hrs by MTT assay. Type of assay: functional. A digest of the protocol:
as §2

Assay [13] deals with KB/VCR. Put plainly: Inhibition of P-gp-mediated rhodamine-123 efflux in human KB/VCR cells at 6 uM after 2 hrs by flow cytometry. Type of assay: cell-based. Put shortly: as §1
Assay [14] deals with KB/VCR. In words: Reversal of P-glycoprotein-mediated vincristine-resistance in human KB/VCR cells expressing Pgp assessed as ratio of vincristine IC50 to vincristine IC50 in presence of compound at 16 uM after 48 hrs by MTT assay. In kind it is cell-based. Put shortly: as §2
Assay [15] relates to KB/VCR. Put plainly: Reversal of P-glycoprotein-mediated vincristine-resistance in human KB/VCR cells expressing Pgp assessed as ratio of vincristine IC50 to vincristine IC50 in presence of compound at 4 uM after 48 hrs by MTT assay. Type of assay: cell-based. A digest of the protocol:
as §4

Assay [16] has as its system KB/VCR. Put plainly: Induction of apoptosis in human KB/VCR cells expressing Pgp assessed as up-regulation of Bax expression at 16 uM after 48 hrs by Western blotting. In kind it is functional, cell-based. Put shortly:
(§6)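 KB/VCR cells were treated for 48 h with modulator (16 µM), VCR (0.2 µM), or both. Cells were lysed in RIPA buffer containing protease and phosphatase inhibitors. Protein was separated by SDS–PAGE and transferred to PVDF. Membranes were blocked in 5% milk/TBST and probed overnight with anti-Bcl-2 or anti-Bax, then an HRP secondary. GAPDH served as loading control, with ECL detection.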
(In general: A western blot detects proteins with antibodies after separation by electrophoresis.)

Assay [17] concerns KB. Put plainly: Potentiation of vincristine-induced cytotoxicity against human KB cells at 16 uM after 48 hrs by MTT assay. In kind it is functional. A digest of the protocol:
as §2

Assay [18] relates to KB/VCR. Put plainly: Induction of apoptosis in human KB/VCR cells expressing Pgp assessed as down-regulation of Bcl-2 expression at 16 uM after 48 hrs by Western blotting. Type of assay: functional, cell-based. A digest of the protocol: as §6
Assay [19] concerns KB. In words: Potentiation of adriamycin-induced cytotoxicity against human KB cells at 8 uM after 48 hrs by MTT assay. Type of assay: functional. A digest of the protocol: as §2
Assay [20] has as its system KB/VCR. Put plainly: Reversal of P-gp-mediated multidrug-resistance in human KB/VCR cells assessed as increase in intracellular rhodamine-123 accumulation after 1 hr by flow cytometry relative to control. Type of assay: cell-based. Put shortly:
as §5

The subject of assay [21] is KB. In words: Potentiation of vincristine-induced cytotoxicity against human KB cells at 4 uM after 48 hrs by MTT assay. Type of assay: functional. A digest of the protocol:
as §2

Assay [22] concerns KB/VCR. In words: Reversal of P-glycoprotein-mediated vincristine-resistance in human KB/VCR cells expressing Pgp assessed as ratio of vincristine IC50 to vincristine IC50 in presence of compound at 4 uM after 48 hrs by MTT assay.
In assay [23] the test system is KB/VCR. In words: Induction of apoptosis in human KB/VCR cells expressing Pgp assessed as down-regulation of Bcl-2 expression at 0.2 uM after 48 hrs by Western blotting. Type of assay: functional, cell-based. A digest of the protocol:
as §6

Assay [24] concerns KB/VCR. Put plainly: Induction of apoptosis in human KB/VCR cells expressing Pgp assessed as up-regulation of Bax expression at 0.2 uM after 48 hrs by Western blotting. Type of assay: functional, cell-based. A digest of the protocol:
as §6

The subject of assay [25] is KB/VCR. In words: Induction of apoptosis in human KB/VCR cells expressing Pgp assessed as morphological changes using DAPI staining at 0.2 uM after 48 hrs by fluorescence microscopic analysis. In kind it is functional, cell-based. Put shortly: as §3
The test system of a further assay is KB/VCR (human). The note with it: 4 to 16 uM.
The subject of assay [26] is KB/VCR. Put plainly: Reversal of P-gp-mediated multidrug-resistance in human KB/VCR cells assessed as increase in intracellular adriamycin accumulation at 8 uM after 1 hr by flow cytometry relative to control. In kind it is cell-based. A digest of the protocol:
(§7)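 Cells were incubated with ADR at 3 µg/mL, alone or with modulator at 4, 8 or 16 µM, for 1 h at 37 °C. The reaction was stopped in an ice-water bath, and cells were washed twice with ice-cold PBS. Intracellular ADR fluorescence was measured by flow cytometry as mean intensity and expressed relative to DMSO-treated control cells.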

The subject of assay [27] is KB. In words: Induction of adriamycin accumulation in human KB cells at […] after 1 hr by flow cytometry. In kind it is functional, cell-based. A digest of the protocol: as §7
Assay [28] concerns KB/VCR. In words: Reversal of P-gp-mediated multidrug-resistance in human KB/VCR cells assessed as increase in intracellular adriamycin accumulation at 4 uM after 1 hr by flow cytometry relative to control. Type of assay: cell-based. A digest of the protocol:
as §7

Assay [29] has as its system KB/VCR. In words: Reversal of P-gp-mediated multidrug-resistance in human KB/VCR cells assessed as increase in intracellular adriamycin accumulation at 16 uM after 1 hr by flow cytometry relative to control. Type of assay: cell-based. A digest of the protocol: as §7

One may read the IC50 as the midpoint of a concentration-inhibition curve. A high value points to lower potency. For the compound `COc1ccc2cc1Oc1ccc(cc1)CCc1cccc(OC)c1Oc1cccc(c1)CC2` [DIMETHYL ETHER MARCHANTIAN C], the inhibition result with KB/VCR [1] is “Active”. The fold change (FC) is 3.96 in the assay on KB/VCR [2]; 4.2 with KB/VCR [4]; 0.91 in the assay on KB [6]; 2.57 and 6.76 in the assay with KB/VCR [8]; 6.06 with KB/VCR [9]; 1.33 in the assay with KB [11]. The “fold change (FC)” value with KB [12] is 1.02; in the assay on KB/VCR [14], 7.53; in the assay on KB/VCR [15], 4.78; in the assay on KB [17], 1.54; with KB [19] it was 1.15; with KB [21] it was 1.17. Further, the IC50 was determined as 95.4 µM in assay [3] (Homo sapiens, KB/VCR, 48 h) and 94.9 µM in the assay with KB [5]. Moreover, the outcome in the assay with KB/VCR [7], in the assay on KB [10], with KB/VCR [16] and in the assay on KB/VCR [18] was inactive. Besides, the inhibition entry with KB/VCR [13] was “inactive”. In the assay on KB/VCR [20], the Activity entry was “Dose-dependent effect”.

For the compound `COc1ccc2cc1Oc1ccc(cc1)/C=C/c1cccc(OC)c1Oc1cccc(c1)CC2` [DIMETHYLETHER DEHYDROMARCHANTIN C], the fold change (FC) in the assay on KB/VCR [22] amounted to 2.47; in the assay on KB/VCR [14] it was 3.1. The compound further displayed an IC50 in the assay with KB [5] of 93.5 µM.

With `Oc1ccc2cc1Oc1ccc(cc1)/C=C/c1cccc(O)c1Oc1cccc(c1)CC2` [DEHYDROMARCHANTIN C], the IC50 was 86.9 µM in assay [3] (Homo sapiens, KB/VCR, 48 h) and 84 µM with KB [5]. Moreover, the fold change (FC) in the assay on KB/VCR [8] was determined as 3.51; in the assay on KB/VCR [14] it was 5.95; with KB/VCR [15] it was 2.16.

In the case of `CC[C@]1(O)C[C@H]2CN(CCc3c([nH]c4ccccc34)[C@@](C(=O)OC)(c3cc4c(cc3OC)N(C=O)[C@H]3[C@@](O)(C(=O)OC)[C@H](OC(C)=O)[C@]5(CC)C=CCN6CC[C@]43[C@@H]65)C2)C1` [VINCRISTINE], the result in the assay on KB/VCR [23], in the assay on KB/VCR [24] and in the assay on KB/VCR [25] was inactive. The IC50 came to 1.48 µM in assay [3] (Homo sapiens, KB/VCR, 48 h); 1.49 µM in assay [3] (kb/vcr); 0.00607 µM with KB [5].

In the case of `COc1ccc(CCN(C)CCCC(C#N)(c2ccc(OC)c(OC)c2)C(C)C)cc1OC` (stereo unspecified), the “fold change (FC)” value was 1.06 in the assay on KB [6], 5.32 with KB/VCR [9], 8.85 with KB/VCR [14] and 1.29 with KB [17]. Also, the inhibition entry in the assay with KB/VCR (human) is “inactive”.

In the case of `COc1cccc2c1C(=O)c1c(O)c3c(c(O)c1C2=O)C[C@@](O)(C(=O)CO)C[C@@H]3O[C@H]1C[C@H](N)[C@H](O)[C@H](C)O1.Cl` [DOXORUBICIN HYDROCHLORIDE], the fold change (FC) with KB/VCR [26] turned out to be 2.8; in the assay on KB/VCR [28], 2.1; with KB/VCR [29] it was 5.7. Further, the concentration for half-maximal inhibition (IC50) was 49.7 µg/mL in assay [3] (Homo sapiens, KB/VCR, 48 h) and 1.66 µg/mL with KB [5]. For the same compound, in the assay on KB [27], the result was inactive.
